The subject of one test is Candida albicans. As to the kind of experiment: Antimicrobial activity against Candida albicans ATCC 90028 by NCCLS method. It counts as functional, organism-based. The settings on record: Candida albicans, ATCC 90028. The method in brief: (§1)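 Samples serially diluted in 20% DMSO/saline, tested in duplicate. Inocula set by OD630: C. albicans RPMI pH 4.5, 1·10^4 CFU/mL; C. neoformans Sabouraud dextrose, 1·10^5; MRSA cation-adjusted Mueller-Hinton pH 7.3, 5·10^5; M. intracellulare 7H9/OADC + 5% Alamar Blue pH 7.3, 2·10^6; A. fumigatus RPMI pH 7.3 + 5% Alamar Blue, 3·10^4.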

For a further test, the system named is Cryptococcus neoformans. As to the kind of experiment: Antimicrobial activity against Cryptococcus neoformans ATCC 90113 by NCCLS method. The class given is functional, organism-based. The method in brief:
as §1

In another test the test system is Aspergillus fumigatus. As to the kind of experiment: Antimicrobial activity against Aspergillus fumigatus ATCC 90906 by alamar blue assay. The class given is functional, organism-based. Particulars: Aspergillus fumigatus, ATCC 90906. The procedure, abridged:
as §1

A further test deals with SK-MEL. As to the kind of experiment: Cytotoxicity against human SK-MEL cells after 48 hrs by neutral red assay. The class given is functional, cell-based. The procedure, abridged:
(§2)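 Cells seeded at 25,000/well, incubated 24 h, then exposed to samples for 48 h. Viable cells measured by Neutral Red uptake. IC50 from logarithmic plots of growth inhibition vs concentration. Doxorubicin positive control, DMSO vehicle control.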

The subject of a further test is KB. As to the kind of experiment: Cytotoxicity against human KB cells after 48 hrs by neutral red assay. It counts as functional, cell-based. The procedure, abridged: as §2
The next test deals with BT-549. As to the kind of experiment: Cytotoxicity against human BT549 cells after 48 hrs by neutral red assay. The class given is functional, cell-based. The settings on record: BT-549, 48 h. The procedure, abridged:
as §2

In a further test the test system is SK-OV-3. As to the kind of experiment: Cytotoxicity against human SKOV3 cells after 48 hrs by neutral red assay. It counts as functional, cell-based. Particulars: SK-OV-3, 48 h. The method in brief: as §2
In the next test the test system is Vero. Description: Cytotoxicity against african green monkey Vero cells after 48 hrs by neutral red assay. The class given is cell-based, Chlorocebus sabaeus. Particulars: Chlorocebus sabaeus, Vero, 48 h; read-out: IC50. The procedure, abridged: as §2
Test [1] is described as follows: Toxicity in RBC assessed as hemolysis. It counts as cell-based. The settings on record: Erythrocyte.
Test [2] has as its system Plasmodium berghei. Description: Antimalarial activity as reduced parasitaemia at day 17 against Plasmodium berghei NK65 infected Swiss Webster mice (Mus musculus) at 10 mg/kg/day intraperitoneal dose for 3 days. Also noted: scale not given: the % may be the effect or the level left. It counts as functional. The procedure, abridged: (§3)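 Peters 4-day suppressive test: male Swiss Webster mice (18–20 g) inoculated ip with 2·10^7 P. berghei NK-65 parasitized red cells. Compound in DMSO:PEG:water (1:3:6) given ip ~2 h post-infection, then once daily for 3 days (days 0–2). 5 mice/group; vehicle-treated control. Giemsa-stained tail blood smears read to day 28. % suppression = 100 − (treated/untreated parasitemia × 100). Cure = no parasitemia until day 28. Mice observed after each dose for signs of toxicity.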

For test [3], the system named is Plasmodium berghei. As to the kind of experiment: Antimalarial activity as elimination of parasitaemia at day 28 against Plasmodium berghei NK65 infected Swiss Webster mice (Mus musculus) at 10 mg/kg/day intraperitoneal dose for 3 days. The class given is functional, organism-based. The method in brief:
as §3

In test [4] the test system is Plasmodium berghei. As to the kind of experiment: Antimalarial activity as reduced parasitaemia at day 10 against Plasmodium berghei NK65 infected Swiss Webster mice (Mus musculus) at 10 mg/kg/day intraperitoneal dose for 3 days. It counts as functional. On the set-up: scale not given: the % may be the effect or the level left. The procedure, abridged:
as §3

SMILES strings stand for the structures. ≈ marks a conversion by molar mass, not a printed value. Calls of active or inactive are those of the source. No cut-off for these calls is given here.

On to `C[C@@H]1[C@H](O)[C@@H](C)/C=C/C=C/C=C/C=C/C=C/C=C/C=C/[C@H](O[C@@H]2O[C@H](C)[C@@H](O)[C@H](N)[C@@H]2O)C[C@@H]2O[C@](O)(C[C@@H](O)C[C@@H](O)[C@H](O)CC[C@@H](O)C[C@@H](O)CC(=O)O[C@H]1C)C[C@H](O)[C@H]2C(=O)O` [AMPHOTERICIN B], for which the MIC against Candida albicans and with Aspergillus fumigatus was 0.63 µg/mL (≈ 0.682 µM) throughout. Further, the IC50 – broadly, the concentration at which inhibition is half-maximal – in the test with Candida albicans (read-out: IC50) was 0.35 µg/mL (≈ 0.379 µM); in the test with Cryptococcus neoformans it was 0.45 µg/mL (≈ 0.487 µM); with Aspergillus fumigatus (read-out: IC50), 0.4 µg/mL (≈ 0.433 µM); in the test with SK-MEL, 5 µg/mL (≈ 5.41 µM); in the test on KB, > 25 µg/mL; with BT-549, 5.5 µg/mL (≈ 5.95 µM). In addition, the concentration for half-maximal inhibition (IC50) in the test on SK-OV-3 was > 25 µg/mL; in the test with Vero, 7.5 µg/mL (≈ 8.12 µM); in test [1], 3.9 µg/mL (≈ 4.22 µM).

On to `CCO[C@H]1O[C@@H]2O[C@@]3(C)CC[C@H]4[C@H](C)CC[C@@H]([C@H]1C)[C@@]24OO3` [ARTEMOTIL], for which the Activity with Plasmodium berghei [2] and in the test with Plasmodium berghei [4] was 100% throughout. The result in the test with Plasmodium berghei [3] was Active.
